{"data": "Assay results of several laboratories", "cell line": "Vero", "observed": "cell growth or viability"}
{"SMILES": "Clc1ccccc1NCc1ccc(Oc2ccccn2)cc1", "assay": "MTT", "conditions": "72 h", "CC50": "> 300 µM"}
{"SMILES": "CC1(C)OB(CC2c3ccccc3C(=O)N2C2CCCCC2)OC1(C)C (stereo not drawn)", "CC50": "175 µM"}
{"SMILES": "Brc1cccc(NCc2ccc(Oc3ccccn3)cc2)c1", "assay": "MTT", "conditions": "72 h", "CC50": "> 300 µM"}
{"SMILES": "NC(=O)c1ncn([C@@H]2O[C@H](CO)[C@@H](O)[C@H]2O)n1", "assay": "MTT", "conditions": "72 h", "CC50": "> 200 µM"}
{"SMILES": "O=C(Nc1ccc(Br)cc1)c1cc(Cl)ccc1O", "assay": "MTT", "conditions": "72 h", "CC50": "10 µg/mL"}
{"SMILES": "CC(C(=O)O)N1c2nc(-c3ccc(Cl)cc3)c(C#N)c(=O)n2NC1(C)c1ccccc1O (stereo not drawn)", "assay": "MTT", "conditions": "72 h", "CC50": "250 µg/mL"}
{"SMILES": "O=C(Nc1ccc(Br)c(C(F)(F)F)c1)c1cc(Cl)ccc1O", "assay": "MTT", "conditions": "72 h", "CC50": "5 µg/mL"}
{"SMILES": "Clc1ccc(NCc2ccc(Oc3ccccn3)cc2)cc1", "assay": "MTT", "conditions": "72 h", "CC50": "> 300 µM"}
{"SMILES": "COC(=O)N[C@H](C(=O)N1C[C@@H](N=[N+]=[N-])C[C@H]1c1nc(Br)c(-c2ccc(-c3ccc(-c4[nH]c([C@@H]5C[C@H](N=[N+]=[N-])CN5C(=O)[C@@H](NC(=O)OC)C(C)C)nc4Br)cc3)cc2)[nH]1)C(C)C", "CC50": "> 100 µM"}
{"SMILES": "c1ccc(NCc2ccc(Oc3ccccn3)cc2)cc1", "assay": "MTT", "conditions": "72 h", "CC50": "> 300 µM"}
{"SMILES": "CC(=O)C1=C(C)N2NC(c3ccccc3O)N(C(Cc3c[nH]c4ccccc34)C(=O)O)C2=NC1c1ccc(Cl)cc1 (stereo not drawn)", "assay": "MTT", "conditions": "72 h", "CC50": "250 µg/mL"}
{"SMILES": "O=C(Nc1ccc(F)c(F)c1)c1cc(Cl)ccc1O", "assay": "MTT", "conditions": "72 h", "CC50": "< 5 µg/mL"}
{"SMILES": "Fc1ccccc1NCc1ccc(Oc2ccccn2)cc1", "assay": "MTT", "conditions": "72 h", "CC50": "> 300 µM"}
{"SMILES": "CC(=O)C1=C(C)N2NC(C)(c3ccccc3O)N(C(Cc3c[nH]c4ccccc34)C(=O)O)C2=NC1c1ccc(Cl)cc1 (stereo not drawn)", "assay": "MTT", "conditions": "72 h", "CC50": "500 µg/mL"}
{"SMILES": "CC(C)(CO)C(=O)SCCOP(=O)(NCc1ccccc1)OC[C@H]1O[C@@H](n2cnc3c(=O)[nH]c(N)nc32)[C@](C)(O)[C@@H]1O (mixture of isomers)", "CC50": "> 100 µM"}
{"SMILES": "O=C(Nc1ccc([N+](=O)[O-])cc1F)c1cc(Cl)ccc1O", "assay": "MTT", "conditions": "72 h", "CC50": "5 µg/mL"}
{"SMILES": "COc1ccc(NCc2ccc(Oc3ccccn3)cc2)cc1", "assay": "MTT", "conditions": "72 h", "CC50": "> 300 µM"}
{"SMILES": "O=C(Nc1ccc(Cl)c(C(F)(F)F)c1)c1ccccc1O", "assay": "MTT", "conditions": "72 h", "CC50": "< 10 µg/mL"}
{"SMILES": "O=C1C(O)=C([C@H]2CC[C@H](c3ccc(Cl)cc3)CC2)C(=O)c2ccccc21", "CC50": "9.5 µM"}
{"SMILES": "O=C(Nc1ccc(Cl)c(C(F)(F)F)c1)c1cc(Cl)ccc1O", "assay": "MTT", "conditions": "72 h", "CC50": "5 µg/mL"}
{"SMILES": "COC(=O)N[C@@H](C[S+]([O-])Cc1ccccc1)C(=O)N1CCC[C@H]1c1ncc(-c2ccc(-c3ccc(-c4cnc([C@@H]5CCCN5C(=O)[C@@H](NC(=O)OC)C(C)C)[nH]4)cc3)cc2)[nH]1 (stereo partly drawn)", "CC50": "4 µM"}
